TDP2 absorb = TDP2 (human) inhibition, absorbance primary screen; recombinant TDP2, T5PNP hydrolysis, p-nitrophenol absorbance 415 nm; inhibition, % at 12.8 µM; 0.34% of 370,000 active;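 active = inhibition above the mean of all tested compounds plus 3 SD, set per campaign, cut at about 25% in these data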;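 note: 0% = DMSO with enzyme and 100% = buffer with substrate but no TDP2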
Target sequence (O95551 whole entry, looked up): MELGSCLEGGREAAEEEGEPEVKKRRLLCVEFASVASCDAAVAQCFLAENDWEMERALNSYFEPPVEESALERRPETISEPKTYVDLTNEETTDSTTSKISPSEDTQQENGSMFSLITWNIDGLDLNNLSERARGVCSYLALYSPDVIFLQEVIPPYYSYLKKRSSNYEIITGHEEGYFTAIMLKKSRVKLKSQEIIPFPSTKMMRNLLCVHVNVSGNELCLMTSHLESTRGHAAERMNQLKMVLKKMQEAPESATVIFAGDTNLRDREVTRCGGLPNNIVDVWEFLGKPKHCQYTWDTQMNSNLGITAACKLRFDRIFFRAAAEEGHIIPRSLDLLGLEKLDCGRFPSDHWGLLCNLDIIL
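Assay system: recombinant human TDP2 / Reagent: T5PNP substrate at 5 mM, a TopII-DNA adduct mimic / Measured by: epi absorbance from released p-nitrophenol / Evaluation: % inhibition relative to enzyme-containing and enzyme-free wells / Control set: enzyme-free and DMSO wells / Replicates: each compound tested once, singlicate / Schedule: enzyme reaction with compound for 2 h at 37 °C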
MBD2 inh = blocks human MBD2 binding to methylated DNA | Q9UBB5 | TR-FRET, MBD2 binding to methylated oligonucleotide | inhibition, % at 4.4 µM | 0.31% of 370,000 active | AID 686964; in the data active = inhibition above about 13%
UHRF1 binding = blocks human UHRF1 binding to methylated DNA; inhibition, % at 4.4 µM; Q96T88; AID 687016; UHRF1 binding to methylated oligo, TR-FRET; 0.75% of 370,000 active;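 note: UHRF1 SRA domain binding a hemimethylated CpG hairpin DNA probe; 0% = median of test compound wells and 100% = reference inhibitor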
LEDGF integ inh = blocks HIV-1 LEDGF/p75-dependent DNA integration. TR-FRET IN-LEDGF/p75 DNA integration, Eu/Cy5. inhibition, % at 3.7 µM. 0.64% of 370,000 active;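 active = inhibition above the screen-wide mean plus 3 SD, cut at about 13% in these data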;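 note: signal is the Cy5 over europium emission ratio at 671 and 618 nm; 0% = plate median of compound wells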
PRMT1 inh = blocks human protein arginine methyltransferase 1 | 1.3% of 370,000 active | inhibition, % at 2.79 µM | recombinant PRMT1, activity-based probe fluorescence polarization;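 active = inhibition above about 21% made by adding two undisclosed values, limit read from the data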
SIAE inh = human SIAE inhibition, primary screen; Q9HAT2; 0.69% of 370,000 active; inhibition, % at 9.66 µM; SIAE FP-Rh probe binding, fluorescence polarization; AID 1053197;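 active = inhibition above a cutoff: mean of compounds within the control limits plus 3 SD of those, cut at about 17% in these data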;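 note: 0% = plate median of compound wells and 100% = probe without SIAE protein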
UHRF1 ctr MBD2 = inhibits human UHRF1 binding to methylated oligonucleotide, MBD2 counter-screen; 25% of 1,000 active; TR-FRET; shares compounds with MBD2 inh; inhibition, % at 4.4 µM;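 note: UHRF1 SRA domain binding a labeled hemimethylated CpG hairpin DNA; 0% = vehicle only and 100% = reference inhibitor with vehicle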
MBD2 confirm = confirmation of human MBD2-DBD methylated oligonucleotide binding inhibitors; shares compounds with MBD2 inh; TR-FRET MBD2-DBD binding to methylated oligonucleotide; inhibition, % at 4.4 µM; AID 720531; 26% of 1,000 active; in the data active = inhibition above about 14%
An asterisk follows results filed as active; . = not tested or not shown. Most compounds without a hit are left out; they make up all but 3.3% or so of the library. Cut-off read from the data, not from the text of the source, unless noted: active = inhibition above about 21%; inactive = the rest.

SMILES | TDP2 absorb | MBD2 inh | UHRF1 binding | LEDGF integ inh | PRMT1 inh | SIAE inh | UHRF1 ctr MBD2 | MBD2 confirm
O=S(=O)(NCC1CCCO1)c1ccc2oc3ccc(S(=O)(=O)NCC4CCCO4)cc3c2c1 (stereo not drawn) | 6 | 18* | -2 | 2 | 0 | -4 | 12 | 3
CC(C)C[C@H]1CN(CCCC[C@H]2CNC(=O)C(=O)N2CCc2ccc(O)cc2)C(=O)C(=O)N1Cc1ccccc1 | 2 | 13* | 25* | 10 | 8 | 1 | 7 | 3
Cc1cc(C)c(C#N)c(SCC(=O)Nc2ccc(S(=O)(=O)Nc3ncccn3)cc2)n1 | -10 | 18* | 1 | 0 | 7 | -2 | 12 | 3
COC(=O)[C@H]1C[C@@]2(CC=C(C)C)c3ccccc3N(C(=O)OC(C)(C)C)[C@H]2N1C(=O)OC(C)(C)C | -1 | 1 | -2 | 0 | -1 | 6 | . | .
O=C(NCc1ccccc1Cl)O[C@H]1CC[C@@]23CCCN2C(=O)CCC[C@H]3C1 | 9 | -3 | -1 | 1 | -2 | -5 | . | .
COc1cccc(C2C(C(=O)Nc3ccccc3)=C(C)N=c3s/c(=C/c4ccc(OCC(=O)O)cc4)c(=O)n32)c1 (stereo not drawn) | 8 | -5 | -5 | 4 | 30* | -27 | . | .
CCN(CC)C(=O)c1ccc2c(c1)NC(=O)C(C)(C)O2 | 4 | 6 | 2 | -2 | 1 | 5 | . | .
CN(C)CCNC(=O)c1cccc2[nH]c(-c3ccncc3)nc12 | 13 | 13* | 11 | -1 | 0 | 2 | 16 | 20*
Cc1cc(C)c2c(N)c3ccccc3nc2n1 | -12 | 20* | 22* | 0 | -1 | -8 | 21* | 25*
O=C(c1ccc(S(=O)(=O)N2CCC(c3nc4ccccc4[nH]3)CC2)cc1)N1CCOCC1 | 3 | 14* | 22* | 1 | 2 | 0 | 6 | 9
COc1ccccc1NC(=O)N1CCC(c2nc3cc(C)c(C)cc3[nH]2)CC1 | 10 | 13* | 18 | 0 | 3 | -4 | 6 | 2
COc1ccc(CNC2CCC23CCC(C)CC3)cc1 (stereo not drawn) | -4 | 2 | 2 | -1 | 2 | -1 | . | .
C=CCN1[C@H](C#N)[C@@H](c2ccc(C#Cc3ccccc3OC)cc2)[C@H]1CO | 16 | 14* | 17 | 1 | 2 | 13 | 9 | 8
CCn1c(C)cc(/C=C2/NC(=O)N(Cc3ccccc3F)C2=O)c1C | 6 | -3 | -4 | -1 | 4 | 7 | . | .
NC(=NC(=O)/C=C/c1ccccc1Br)N(CC#Cc1ccccc1)CC#Cc1ccccc1 | -3 | 0 | 0 | -2 | 0 | -5 | . | .
COC(=O)[C@]12C[C@H](CC(=O)NCc3ccc(OC)c(OC)c3)C(=O)N(Cc3cccc4ccccc34)C1=C[C@H](C(C)C)O[C@@H]2C1CC1 | -3 | -1 | 2 | -1 | 3 | 3 | . | .
O=C(Cc1cccs1)N(Cc1cccs1)C1(C(=O)NC2CCCC2)CCCCC1 | 4 | 13* | 24* | 4 | -4 | -3 | 2 | 4
Cc1ccc(CN2C(=O)CCSc3ccc(Cl)cc32)cc1 | -5 | 1 | 2 | -3 | 1 | -7 | . | .
COC(=O)[C@]12C[C@H](CC(=O)NCC3CCCCC3)C(=O)N(Cc3ccccc3)C1=C[C@H](C(C)(C)C)O[C@@H]2C | 7 | 20* | 24* | 0 | 1 | -7 | 3 | 2
Cc1ccc(NC(=O)CN(C)CC(=O)Nc2c(C)cccc2C)c(Br)c1 | 13 | 38* | -2 | -1 | -2 | 7 | 0 | 5
COC(=O)C1CN(C2CCCC2)CCS(=O)(=O)N1Cc1cn(Cc2ccc(OC)cc2)nn1 (stereo not drawn) | 3 | 16* | -4 | 5 | -1 | -6 | 4 | 2
CCCCN1CCS(=O)(=O)N(Cc2cn(Cc3cccc(Cl)c3)nn2)C(C(=O)OC)C1 (stereo not drawn) | 2 | -3 | 0 | 1 | -1 | -1 | . | .
O=C(Oc1ccc2c(c1)OCO2)c1cc2c(s1)CCC2 | 12 | 25* | 35* | 12 | 4 | 7 | 36* | 28*
COCCCNC(=O)CCc1c(C)c2cc3c(C)coc3cc2oc1=O | -2 | 13* | -1 | 1 | 0 | 0 | 1 | 5
N=c1c2c(ccn1CCCc1ccccc1)Oc1ccc3ccccc3c1C2c1ccccc1 (stereo not drawn) | 13 | 12 | 17 | 3 | -3 | -71 | . | .
SMILES | TDP2 absorb | MBD2 inh | UHRF1 binding | LEDGF integ inh | PRMT1 inh | SIAE inh | UHRF1 ctr MBD2 | MBD2 confirm
COc1ccc(S(=O)(=O)NCc2ccncc2)cc1NC(=O)c1ccccc1 | 19 | 16* | 33* | 4 | -2 | -2 | 5 | 2
Cc1ccnc(N2CCCC(C(=O)Nc3nnc(C)s3)C2)n1 (stereo not drawn) | 4 | 0 | -1 | -1 | -1 | 5 | . | .
COc1ccc(-c2nnc(SCC(=O)Nc3ccc(S(=O)(=O)Nc4nccs4)cc3)n2-c2ccc(OC)cc2)cc1 | -8 | -2 | 0 | 4 | 2 | -20 | . | .
COc1cc(NC(=O)C2CCCO2)c(OC)cc1NC(=O)c1ccccc1 (stereo not drawn) | -5 | 19* | -2 | -3 | 2 | 4 | 6 | 1
O=C(CCCCn1c(=O)c2ccccc2n(Cc2ccccc2)c1=O)NC1CCN(Cc2ccccc2)CC1 | 5 | 13* | 27* | -4 | 6 | -3 | 4 | 2
O=C(Nc1ncc2c(n1)CC(c1cccc(Cl)c1)CC2=O)c1ccco1 (stereo not drawn) | 3 | 52* | 86* | 9 | 2 | -5 | 8 | 2
COc1ccc2cc(-c3cn(C(=O)N(c4ccccc4)c4ccccc4)nn3)ccc2c1 | -8 | -2 | 1 | 3 | 0 | -3 | . | .
CCCCNC(=O)Nc1cc(C)on1 | 2 | 1 | 0 | -1 | 2 | 0 | . | .
CN(C)S(=O)(=O)c1cccc(C(=O)N2CCc3ccccc32)c1 | -9 | 0 | -1 | 0 | -2 | 5 | . | .
COC(=O)[C@]12C[C@H](CC(=O)NCCCN3CCCC3=O)C(=O)N(Cc3ccco3)C1=C[C@H](C(C)(C)C)O[C@@H]2C | 9 | 2 | 0 | -1 | -1 | -4 | . | .
O=C(COC(=O)C1CC(=O)N(c2ccccc2)C1)c1ccccc1 (stereo not drawn) | 5 | -2 | 1 | -1 | -4 | 14 | . | .
Cn1cccc1C(=O)N1CCN(S(=O)(=O)c2cccc3ccccc23)CC1 | 4 | 3 | 0 | 1 | -2 | -3 | . | .
COc1cc2c(cc1OC)CC(C(=O)NCc1ccccc1)NC2 (stereo not drawn) | 13 | 17* | 0 | 0 | 1 | 3 | 9 | 3
Cc1ccccc1N1C(=O)C2C3C=CC(C2C1=O)N(C)C3=O (stereo not drawn) | 5 | 3 | 1 | -1 | 0 | -3 | . | .
Cc1nn2c(-c3ccc(S(=O)(=O)N4CCN(CCO)CC4)o3)nnc2c2ccccc12 | 4 | 16* | 13 | 2 | 7 | -4 | 3 | 5
Nc1[nH]c(C(=O)c2ccccc2)c(-c2cccc3ccccc23)c1C(=O)NC1CCCCC1 | -1 | 1 | -2 | 2 | 0 | -12 | . | .
Cn1c(NCCc2ccccc2)cc(=O)n(C)c1=O | 5 | 1 | 1 | 1 | 1 | 4 | . | .
